Experimental findings from ChEMBL document CHEMBL4261658, “4-Hydroxy-3-nitro-5-ureido-benzenesulfonamides Selectively Target the Tumor-Associated Carbonic Anhydrase Isoforms IX and XII Showing Hypoxia-Enhanced Antiproliferative Profiles” (J Med Chem, 2018) are described below.

The target of one assay is Carbonic anhydrase 1 (Homo sapiens, UniProt P00915). Briefly: Inhibition of recombinant human cytosolic carbonic anhydrase 1 preincubated for 15 mins by stopped flow CO2 hydration assay.
The target of the next assay is Carbonic anhydrase 9 (Homo sapiens, UniProt Q16790). Kind of assay: Inhibition of carbonic anhydrase 9 (unknown origin) preincubated for 15 mins by stopped flow CO2 hydration assay.
Another assay concerns the target Carbonic anhydrase 12 (Homo sapiens, UniProt O43570).
A further assay is filed under the species Homo sapiens. Kind of assay: Selectivity ratio of Ki for carbonic anhydrase 2 (unknown origin) to Ki for carbonic anhydrase 9 (unknown origin).
Assay [1] deals with HT-29. Kind of assay: Cytotoxicity against human HT-29 cells assessed as reduction in cell viability after 48 hrs under normoxic conditions by MTT assay. It is filed as functional, cell-based. As to conditions: for IC50: HT-29, 48 h. In a few lines:
(§1)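 Cells cultured in high-glucose DMEM with 20% FBS at 37 °C and 5% CO2, seeded at 1x10^4/well, then dosed 24 h later (0–200 μM) for 48 h. Hypoxia: 1% O2, 5% CO2, balance N2 in a hypoxic workstation; normoxia: 20% O2 in air, 5% CO2. MTT (1 mg/ml) for 30 min at 37 °C, formazan dissolved in DMSO, A550. Untreated control set to 100%; quadruplicates, ≥3 cell batches, mean ± S.E.M.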

Assay [2] concerns MDA-MB-231. Briefly: Cytotoxicity against human MDA-MB-231 cells assessed as reduction in cell viability after 48 hrs under normoxic conditions by MTT assay. The format is functional, cell-based. The note with it: for IC50: MDA-MB-231, 48 h. In a few lines:
as §1

Assay [3] has as its system PC-3. Kind of assay: Cytotoxicity against human PC3 cells assessed as reduction in cell viability after 48 hrs under normoxic conditions by MTT assay. The format is functional, cell-based. The note with it: for IC50: PC-3, 48 h. The method in brief:
as §1

Assay [4] deals with HT-29. Briefly: Cytotoxicity against human HT-29 cells assessed as reduction in cell viability after 48 hrs under hypoxic conditions by MTT assay. The note with it: for IC50: HT-29, 48 h. It is filed as functional, cell-based. The method in brief:
as §1

Assay [5] has as its system MDA-MB-231. Briefly: Cytotoxicity against human MDA-MB-231 cells assessed as reduction in cell viability after 48 hrs under hypoxic conditions by MTT assay. The format is functional, cell-based. As to conditions: for IC50: MDA-MB-231, 48 h. In a few lines: as §1
Assay [6] has as its system PC-3. Briefly: Cytotoxicity against human PC3 cells assessed as reduction in cell viability after 48 hrs under hypoxic conditions by MTT assay. The format is functional, cell-based. As to conditions: for IC50: PC-3, 48 h. The method in brief: as §1
Assay [7] concerns MDA-MB-231. Kind of assay: Cytotoxicity against human MDA-MB-231 cells assessed as cell viability at 200 uM after 48 hrs under hypoxic conditions by MTT assay (reference value: 100%). The format is functional. The note with it: MDA-MB-231, 48 h, read-out: Activity. The method in brief:
as §1

Assay [8] relates to MDA-MB-231. Briefly: Cytotoxicity against human MDA-MB-231 cells assessed as cell viability at 30 uM after 48 hrs under normoxic conditions by MTT assay (reference value: 100%). The format is functional. As to conditions: MDA-MB-231, 48 h, read-out: Activity. The method in brief: as §1
Assay [9] deals with MDA-MB-231. Kind of assay: Cytotoxicity against human MDA-MB-231 cells assessed as cell viability at 100 uM after 48 hrs under normoxic conditions by MTT assay (reference value: 100%). The note with it: MDA-MB-231, 48 h, read-out: Activity. The format is functional. In a few lines: as §1
Assay [10] relates to MDA-MB-231. Kind of assay: Cytotoxicity against human MDA-MB-231 cells assessed as cell viability at 200 uM after 48 hrs under normoxic conditions by MTT assay (reference value: 100%). It is filed as functional. The note with it: MDA-MB-231, 48 h, read-out: Activity. In a few lines:
as §1

Assay [11] relates to MDA-MB-231. Kind of assay: Cytotoxicity against human MDA-MB-231 cells assessed as cell viability at 100 uM after 48 hrs under hypoxic conditions by MTT assay (reference value: 100%). The format is functional. The note with it: MDA-MB-231, 48 h, read-out: Activity. The method in brief:
as §1

Assay [12] relates to MDA-MB-231. Briefly: Cytotoxicity against human MDA-MB-231 cells assessed as cell viability at 30 uM after 48 hrs under hypoxic conditions by MTT assay (reference value: 100%). The format is functional. As to conditions: MDA-MB-231, 48 h, read-out: Activity. The method in brief:
as §1

For assay [13], the system named is PC-3. Kind of assay: Cytotoxicity against human PC3 cells assessed as cell viability at 30 uM after 48 hrs under normoxic conditions by MTT assay (reference value: 100%). The note with it: PC-3, 48 h, read-out: Activity. The format is functional. The method in brief:
as §1

For assay [14], the system named is PC-3. Briefly: Cytotoxicity against human PC3 cells assessed as cell viability at 100 uM after 48 hrs under normoxic conditions by MTT assay (reference value: 100%). The format is functional. As to conditions: PC-3, 48 h, read-out: Activity. In a few lines:
as §1

For assay [15], the system named is PC-3. Briefly: Cytotoxicity against human PC3 cells assessed as cell viability at 200 uM after 48 hrs under normoxic conditions by MTT assay (reference value: 100%). The format is functional. As to conditions: PC-3, 48 h, read-out: Activity. In a few lines: as §1
For assay [16], the system named is PC-3. Kind of assay: Cytotoxicity against human PC3 cells assessed as cell viability at 30 uM after 48 hrs under hypoxic conditions by MTT assay (reference value: 100%). As to conditions: PC-3, 48 h, read-out: Activity. It is filed as functional. In a few lines:
as §1

Assay [17] deals with PC-3. Kind of assay: Cytotoxicity against human PC3 cells assessed as cell viability at 100 uM after 48 hrs under hypoxic conditions by MTT assay (reference value: 100%). The format is functional. The note with it: PC-3, 48 h, read-out: Activity. In a few lines: as §1
Assay [18] deals with PC-3. Briefly: Cytotoxicity against human PC3 cells assessed as cell viability at 200 uM after 48 hrs under hypoxic conditions by MTT assay (reference value: 100%). It is filed as functional. As to conditions: PC-3, 48 h, read-out: Activity. The method in brief:
as §1

Assay [19] has as its system HT-29. Briefly: Cytotoxicity against human HT-29 cells assessed as cell viability at 30 uM after 48 hrs under normoxic conditions by MTT assay (reference value: 100%). It is filed as functional. As to conditions: Homo sapiens, HT-29, 48 h; read-out: Activity. The method in brief: as §1
Assay [20] concerns HT-29. Kind of assay: Cytotoxicity against human HT-29 cells assessed as cell viability at 100 uM after 48 hrs under normoxic conditions by MTT assay (reference value: 100%). It is filed as functional. The note with it: Homo sapiens, HT-29, 48 h; read-out: Activity. In a few lines:
as §1

The test system of assay [21] is HT-29. Briefly: Cytotoxicity against human HT-29 cells assessed as cell viability at 200 uM after 48 hrs under normoxic conditions by MTT assay (reference value: 100%). The format is functional. As to conditions: Homo sapiens, HT-29, 48 h; read-out: Activity. The method in brief:
as §1

The test system of assay [22] is HT-29. Briefly: Cytotoxicity against human HT-29 cells assessed as cell viability at 30 uM after 48 hrs under hypoxic conditions by MTT assay (reference value: 100%). It is filed as functional. The note with it: Homo sapiens, HT-29, 48 h; read-out: Activity. In a few lines:
as §1

Assay [23] has as its system HT-29. Kind of assay: Cytotoxicity against human HT-29 cells assessed as cell viability at 100 uM after 48 hrs under hypoxic conditions by MTT assay (reference value: 100%). The format is functional. The note with it: Homo sapiens, HT-29, 48 h; read-out: Activity. The method in brief: as §1
In assay [24] the test system is HT-29. Kind of assay: Cytotoxicity against human HT-29 cells assessed as cell viability at 200 uM after 48 hrs under hypoxic conditions by MTT assay (reference value: 100%). It is filed as functional. As to conditions: Homo sapiens, HT-29, 48 h; read-out: Activity. In a few lines:
as §1

The next assay concerns the target Carbonic anhydrase 2 (Homo sapiens, UniProt P00918). Kind of assay: Inhibition of carbonic anhydrase 2 (unknown origin) preincubated for 15 mins by stopped flow CO2 hydration assay.
For assay [25], the system named is MDA-MB-231. Briefly: Potency index, ratio of cytotoxicity against human MDA-MB-231 cells assessed as reduction in cell viability at 100 uM after 48 hrs under hypoxic conditions by MTT assay to cytotoxicity against human MDA-MB-231 cells assessed as reduction in cell viability at 100 uM after 48 hrs under normoxic conditions by MTT assay. The format is functional.

In assay [26] the test system is HT-29. Kind of assay: Cytotoxicity against human HT-29 cells assessed as cell viability at 300 uM after 48 hrs under hypoxic conditions by MTT assay (reference value: 100%). It is filed as functional. The note with it: HT-29, 48 h, read-out: Activity.

Carbonic anhydrase 12, sequence (O43570 whole entry): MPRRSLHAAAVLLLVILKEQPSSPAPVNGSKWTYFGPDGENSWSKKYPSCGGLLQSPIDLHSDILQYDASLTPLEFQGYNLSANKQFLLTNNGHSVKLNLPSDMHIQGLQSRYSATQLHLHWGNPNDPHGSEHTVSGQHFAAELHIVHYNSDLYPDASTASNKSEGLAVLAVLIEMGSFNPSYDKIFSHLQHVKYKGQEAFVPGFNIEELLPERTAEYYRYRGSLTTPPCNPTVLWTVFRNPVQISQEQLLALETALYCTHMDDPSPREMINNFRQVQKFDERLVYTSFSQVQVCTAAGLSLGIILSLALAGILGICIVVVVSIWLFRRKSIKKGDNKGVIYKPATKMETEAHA
Carbonic anhydrase 1, sequence (P00915 whole entry): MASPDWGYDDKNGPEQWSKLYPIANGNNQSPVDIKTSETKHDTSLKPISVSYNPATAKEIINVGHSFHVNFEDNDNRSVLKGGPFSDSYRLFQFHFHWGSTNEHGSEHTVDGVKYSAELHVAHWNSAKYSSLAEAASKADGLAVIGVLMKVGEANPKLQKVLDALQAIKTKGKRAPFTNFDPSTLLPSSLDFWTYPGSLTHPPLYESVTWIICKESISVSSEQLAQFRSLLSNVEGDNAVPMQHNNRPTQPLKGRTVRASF

Consider `NS(=O)(=O)c1cc(NC(=O)Nc2ccc3c(c2)OCO3)c(O)c([N+](=O)[O-])c1`, for which the Ki at Carbonic anhydrase 1 is over 50 µM; at Carbonic anhydrase 9, 0.15 µM; on Carbonic anhydrase 12 it was 0.25 µM. Moreover, the Ratio Ki in the assay filed under Homo sapiens was 30. Further, the Activity entry in the assay on HT-29 [1], with MDA-MB-231 [2], in the assay on PC-3 [3], in the assay on HT-29 [4], in the assay with MDA-MB-231 [5] and in the assay on PC-3 [6] was “Dose-dependent effect” each time. The IC50 with HT-29 [1] was over 200 µM; with MDA-MB-231 [2], over 200 µM; in the assay on PC-3 [3], over 200 µM; with HT-29 [4], 79.5 µM; in the assay on MDA-MB-231 [5], over 200 µM; in the assay with PC-3 [6], over 200 µM. Moreover, the viability at 200 µM in the assay on MDA-MB-231 [7] was 67.5%; in the assay with MDA-MB-231 [10], 103%; in the assay with PC-3 [15], 61.6%; in the assay on PC-3 [18] it was 70.2%; in the assay on HT-29 [21], 60.4%; in the assay with HT-29 [24], 24.6%. Besides, the viability at 30 µM turned out to be 105% with MDA-MB-231 [8]; 105% in the assay on MDA-MB-231 [12]; 80.1% in the assay with PC-3 [13]; 101% in the assay with PC-3 [16]; 71.5% with HT-29 [19]; 28.3% in the assay with HT-29 [22]. The viability at 100 µM in the assay on MDA-MB-231 [9] came out at 95%; in the assay on MDA-MB-231 [11], 92.2%; in the assay with PC-3 [14], 65.9%; with PC-3 [17] it was 77.5%; in the assay on HT-29 [20] it was 62.7%; with HT-29 [23] it was 22.8%.
As for `NS(=O)(=O)c1cc(NC(=O)Nc2ccc(C(F)(F)F)cc2)c(O)c([N+](=O)[O-])c1`, the Ki on Carbonic anhydrase 2 was 0.2 µM; at Carbonic anhydrase 9, 0.63 µM; on Carbonic anhydrase 12, 0.95 µM.
Consider `NS(=O)(=O)c1cc(NC(=O)Nc2cc(C(F)(F)F)cc(C(F)(F)F)c2)c(O)c([N+](=O)[O-])c1`, for which the Ki stood at 0.34 µM at Carbonic anhydrase 9 and 0.46 µM on Carbonic anhydrase 12. Moreover, the Ratio Ki in the assay listed under Homo sapiens stood at 5. The Activity result in the assay with HT-29 [1], in the assay on MDA-MB-231 [2], with PC-3 [3], with HT-29 [4], in the assay with MDA-MB-231 [5] and with PC-3 [6] was “Dose-dependent effect” in each case. Further, the IC50 turned out to be 60.2 µM with HT-29 [1]; 196 µM in the assay with MDA-MB-231 [2]; 68.6 µM in the assay with PC-3 [3]; 133 µM with HT-29 [4]; 63.2 µM with MDA-MB-231 [5]; 70.6 µM in the assay with PC-3 [6]. Besides, the viability at 200 µM in the assay with MDA-MB-231 [7] amounted to 20.2%; in the assay on MDA-MB-231 [10] it was 45.8%; in the assay on PC-3 [15], 20.9%; in the assay on PC-3 [18], 19.6%. In addition, the viability at 30 µM was 106% with MDA-MB-231 [8]; 100% in the assay on MDA-MB-231 [12]; 118% in the assay with PC-3 [13]; 109% in the assay on PC-3 [16]; 102% in the assay with HT-29 [19]; 98.6% with HT-29 [22]. The viability at 100 µM was found to be 101% in the assay with MDA-MB-231 [9]; 19.8% in the assay with MDA-MB-231 [11]; 23.4% in the assay on PC-3 [14]; 20.1% in the assay with PC-3 [17]; 22.7% in the assay on HT-29 [20]; 63.6% in the assay with HT-29 [23]. Also, the Ratio in the assay on MDA-MB-231 [25] is given as 4. Further, the viability at 300 µM in the assay on HT-29 [26] was found to be 25.6%.
